Article PMC5361409 (Bioorganic & medicinal chemistry letters, 2016)
Entries after “also recorded” stand apart in the source; their conditions may differ.

Tests used:
[1] = Intrinsic clearance in human liver microsomes; type: in vitro ADME; conditions: for CLint scaled: human, liver microsomes; for predicted clearance: predicted from CLINT in liver microsomes (rat and human), in words
[2] = Intrinsic clearance in rat liver microsomes; type: in vitro ADME
D1 = D1 (Homo sapiens, UniProt P21728); experiment: Dopamine receptor selectivity, radioligand binding at EuroFins: D1; conditions: read-out: % inhibition at 10 µM D1 (%)
Chain of D1 (P21728 whole entry): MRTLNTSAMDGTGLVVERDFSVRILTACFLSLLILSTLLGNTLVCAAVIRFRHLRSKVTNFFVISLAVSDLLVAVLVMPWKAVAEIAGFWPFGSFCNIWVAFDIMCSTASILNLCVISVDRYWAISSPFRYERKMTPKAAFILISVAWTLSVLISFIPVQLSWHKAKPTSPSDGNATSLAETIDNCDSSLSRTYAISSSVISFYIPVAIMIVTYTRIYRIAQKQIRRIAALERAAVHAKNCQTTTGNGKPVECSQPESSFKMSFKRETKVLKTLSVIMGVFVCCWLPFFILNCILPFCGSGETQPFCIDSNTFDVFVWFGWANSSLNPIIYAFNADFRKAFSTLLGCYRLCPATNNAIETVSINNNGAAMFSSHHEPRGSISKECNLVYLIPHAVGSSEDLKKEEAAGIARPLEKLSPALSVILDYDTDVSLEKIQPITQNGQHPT
Method in brief: (§1)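 Contract radioligand binding screen against the indicated human dopamine receptor subtype. Each test compound was run in duplicate, and the read-out is percent inhibition of specific radioligand binding.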

D3 = D3 (Homo sapiens, UniProt P35462); experiment: Dopamine receptor selectivity, radioligand binding at EuroFins: D3; conditions: read-out: % inhibition at 10 µM D3 (%)
Chain of D3 (P35462 whole entry): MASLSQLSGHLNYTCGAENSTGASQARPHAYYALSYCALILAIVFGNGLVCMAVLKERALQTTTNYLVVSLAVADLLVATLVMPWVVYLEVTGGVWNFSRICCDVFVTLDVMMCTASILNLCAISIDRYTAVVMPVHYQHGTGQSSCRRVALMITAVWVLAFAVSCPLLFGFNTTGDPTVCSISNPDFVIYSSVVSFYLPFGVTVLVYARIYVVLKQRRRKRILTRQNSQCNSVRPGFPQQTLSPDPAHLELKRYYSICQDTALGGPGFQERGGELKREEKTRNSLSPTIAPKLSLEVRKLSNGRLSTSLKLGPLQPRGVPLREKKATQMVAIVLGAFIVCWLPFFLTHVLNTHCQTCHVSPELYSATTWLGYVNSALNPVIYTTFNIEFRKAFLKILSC
Method in brief: as §1

D5 = D5 (Homo sapiens, UniProt P21918); experiment: Dopamine receptor selectivity, radioligand binding at EuroFins: D5; conditions: read-out: % inhibition at 10 µM D5 (%)
Chain of D5 (P21918 whole entry): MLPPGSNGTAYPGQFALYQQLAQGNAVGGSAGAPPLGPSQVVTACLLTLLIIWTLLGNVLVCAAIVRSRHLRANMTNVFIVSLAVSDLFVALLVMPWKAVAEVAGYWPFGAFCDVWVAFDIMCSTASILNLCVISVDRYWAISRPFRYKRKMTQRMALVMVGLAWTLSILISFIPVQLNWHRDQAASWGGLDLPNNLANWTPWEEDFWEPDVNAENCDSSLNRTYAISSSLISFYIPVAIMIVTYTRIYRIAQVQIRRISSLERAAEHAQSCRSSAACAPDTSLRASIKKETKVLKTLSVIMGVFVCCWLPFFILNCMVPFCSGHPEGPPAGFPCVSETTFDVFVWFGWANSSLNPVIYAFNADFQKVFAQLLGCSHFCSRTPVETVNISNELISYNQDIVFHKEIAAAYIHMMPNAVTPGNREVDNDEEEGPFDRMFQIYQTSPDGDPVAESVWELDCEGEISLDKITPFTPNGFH
Method in brief: as §1

[3] = test system: other dopamine receptors (D1, D2L, D2S, D3, and D5); experiment: Selectivity against the other dopamine receptors; type: binding; conditions: for selectivity against all of the dopamine receptors tested: in words
[4] = Metabolic soft-spot experiment in human liver microsomes; type: in vitro ADME
[5] = Metabolic soft-spot experiment in rat liver microsomes; type: in vitro ADME
[6] = biological target: T1, dopamine D4 receptor (D4R) (Homo sapiens, UniProt P21917); experiment: D4 radioligand binding assay using Spiperone at EuroFins; conditions: run in duplicate
T1 sequence (P21917 1-419): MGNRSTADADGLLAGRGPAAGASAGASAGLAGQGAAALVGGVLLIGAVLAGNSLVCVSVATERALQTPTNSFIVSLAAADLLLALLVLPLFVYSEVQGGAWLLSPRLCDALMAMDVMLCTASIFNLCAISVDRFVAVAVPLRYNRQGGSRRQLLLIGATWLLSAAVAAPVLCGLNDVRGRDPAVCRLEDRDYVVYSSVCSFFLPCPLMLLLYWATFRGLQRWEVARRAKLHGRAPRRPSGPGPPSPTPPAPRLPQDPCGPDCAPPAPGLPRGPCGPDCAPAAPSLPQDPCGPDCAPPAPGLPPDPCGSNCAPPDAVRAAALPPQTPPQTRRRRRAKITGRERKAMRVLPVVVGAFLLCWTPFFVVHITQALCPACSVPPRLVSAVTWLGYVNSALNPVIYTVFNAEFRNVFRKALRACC

[7] = in the presence of NADPH, in words

SMILES	CLint scaled [1] [mL/min/kg]	CLint scaled [2] [mL/min/kg]	inhibition at 10 µM (D1) [%]	inhibition at 10 µM (D3) [%]	inhibition at 10 µM (D5) [%]	also measured
Clc1ccc2c(CN3CCO[C@H](COc4ccccc4)C3)c[nH]c2c1 [Compound 4aa]	46.7	614				
COc1ccc2c(CN3CCO[C@H](COc4ccccc4)C3)c[nH]c2c1 [Compound 4dd]	31.6	184				
Fc1ccc2c(CN3CCO[C@H](COc4ccccc4)C3)c[nH]c2c1 [Compound 4ee]	71.1	1690				
Clc1ccc(CN2CCO[C@H](COc3ccccc3)C2)cc1Cl [Compound 4i]	50.5	621				
COc1cc(CN2CCO[C@H](COc3ccccc3)C2)ccc1Cl [Compound 4p]	79.7	1500				
c1ccc(OC[C@@H]2CN(Cc3ncn4ccccc34)CCO2)cc1 [Compound 4u]			< 50	< 50	< 50	
c1ccc(OC[C@@H]2CN(Cc3n[nH]c4ccccc34)CCO2)cc1 [Compound 4v]			< 50	< 50	< 50	
Cn1ncc2cc(CN3CCO[C@H](COc4ccccc4)C3)ccc21 [Compound 4y]	60.5	433				
c1ccc(OC[C@@H]2CN(Cc3ccc4[nH]ccc4c3)CCO2)cc1 [Compound 4z]	135	3140				
COc1ccc(CN2CCO[C@H](COc3cccc(F)c3)C2)cc1Cl [Compound 5m]	93	1500	< 50	< 50	< 50	
COc1cc(CN2CCO[C@H](COc3cccc(F)c3)C2)ccc1Cl [Compound 5n]	68.9	1770	< 50	< 50	< 50	
Fc1ccc2c(CN3CCO[C@H](COc4cccc(F)n4)C3)c[nH]c2c1 [Compound 5u]	101	4010	< 50	< 50	< 50	selectivity against all of the dopamine receptors tested [3]: fully selective
Clc1ccc(CN2CCO[C@H](COc3cccc(Cl)n3)C2)cc1 [Compound 5z]	98.2	5310				
Clc1ccc(CN2CCO[C@H](CCc3ccccc3)C2)cc1 [ML398]						IC50 [6]: 130 nM; Ki [6]: 36 nM

More lines, main results first:

CLint scaled [1] [mL/min/kg]	CLint scaled [2] [mL/min/kg]	inhibition at 10 µM (D1) [%]	inhibition at 10 µM (D3) [%]	inhibition at 10 µM (D5) [%]	SMILES	also measured
147	4520				Clc1ccc(CN2CCO[C@H](COc3ccccc3)C2)cc1 [Compound 4a]	
		< 50	< 50	< 50	Cc1ccc(CN2CCO[C@H](COc3ccccc3)C2)cc1C [Compound 4b]	
65.3	251				Fc1cc(CN2CCO[C@H](COc3ccccc3)C2)ccc1Cl [Compound 4g]	predicted clearance [1]: moderate
50.5	247				Fc1cc(CN2CCO[C@H](COc3ccccc3)C2)ccc1C(F)(F)F [Compound 4j]	
71.9	2130				COc1ccc(CN2CCO[C@H](COc3ccccc3)C2)cc1F [Compound 4l]	
78.7	1600	< 50	< 50	< 50	COc1ccc(CN2CCO[C@H](COc3ccccc3)C2)cc1Cl [Compound 4n]	
17.3	154				c1ccc(OC[C@@H]2CN(Cc3cn4ccccc4n3)CCO2)cc1 [Compound 4t]	predicted clearance [1]: moderate
122	3220	< 50	< 50	< 50	Clc1ccc(CN2CCO[C@H](CSc3ccccc3)C2)cc1 [Compound 5aa]	selectivity for D4 over the other dopamine receptors [3]: > 1000 fold; selectivity against all of the dopamine receptors tested [3]: completely selective
366	6440	< 50	< 50	< 50	Cc1ccc(CN2CCO[C@H](CSc3ccccc3)C2)cc1C [Compound 5bb]	selectivity for D4 over the other dopamine receptors [3]: > 1000 fold; selectivity against all of the dopamine receptors tested [3]: completely selective
230	4200	< 50	< 50	< 50	Fc1ccc2c(CN3CCO[C@H](COc4cccc(Cl)n4)C3)c[nH]c2c1 [Compound 5y, (S)-2-(((6-chloropyridin-2-yl)oxy)methyl)-4-((6-fluoro-1H-indol-3-yl)methyl)morpholine]	selectivity for D4 over the other dopamine receptors [3]: > 1000 fold; selectivity against all of the dopamine receptors tested [3]: fully selective; also recorded: completely selective; major metabolite in human microsomes ([4]; Compound A = N-dealkylation): Compound A; extent of metabolism in human liver microsomes [4, 7]: highly metabolized; major metabolite in rat microsomes ([5]; Compound B = N-dealkylation + oxidation): Compound B; extent of metabolism in rat liver microsomes [5, 7]: highly metabolized
